Source: PubChem BioAssay
MC4R antag cAMP: MC4R antagonists of cAMP signaling, primary screen, cell-based, TR-FRET, antagonist arm of biased-ligand search; Melanocortin receptor 4 (Homo sapiens), P32245; AID 540295, 2011; MC4R-expressing cells, MTII-stimulated cAMP, LANCE TR-FRET; inhibition, % at 6.5 µM; hit rate 0.48% among 360,000;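 active means inhibition above its plate's cutoff, the mean of tested wells on that plate plus 3 SD, cut at about 29% in these data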;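 further: 0% = Melanotan II alone and 100% = Melanotan II plus saturating MCL0020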
Target sequence (P32245 whole entry, looked up): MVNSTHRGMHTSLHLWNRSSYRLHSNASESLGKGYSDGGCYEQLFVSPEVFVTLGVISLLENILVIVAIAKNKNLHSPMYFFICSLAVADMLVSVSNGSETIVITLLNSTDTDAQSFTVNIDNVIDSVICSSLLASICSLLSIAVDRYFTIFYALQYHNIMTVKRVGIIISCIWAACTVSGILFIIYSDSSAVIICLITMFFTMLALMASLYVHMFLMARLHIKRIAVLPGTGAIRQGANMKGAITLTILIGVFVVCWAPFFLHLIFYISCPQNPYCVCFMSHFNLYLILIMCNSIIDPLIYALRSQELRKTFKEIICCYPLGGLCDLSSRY
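System: U2OS-MC4R stable cell line; Technique: Eu-cAMP/anti-cAMP TR-FRET, emission 671 nm; Repeats: single well per compound; Also added: Melanotan II; Dosing: one concentration, 6.5 µM nominal; Schedule: 30-min compound, 1-h challenge, 1-h detection, room temperature.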
HTR2A ag: mouse Htr2a agonists via beta-arrestin recruitment, primary screen, cell-based, luminescence | CHO-K1 mHTR2A beta-arrestin complementation; percent of 30 µM serotonin response | activation, % at 7.6 µM | hit rate 0.66% among 360,000;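 active means activation above a run cutoff, the mean activation of all tested compounds plus 3 SD, cut at about 14% in these data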;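 further: 0% = plate median of compound wells and 100% = 30 µM serotonin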
AHR act: AHR activators, primary screen, cell-based, luminescence, luciferase reporter, human | Aryl hydrocarbon receptor (Homo sapiens), P35869 | activation, % at 5 µM | AHR-responsive luciferase reporter cells | hit rate 2.5% among 320,000 | AID 2796, 2010; in the data active means activation above about 47%;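 further: 0% = vehicle wells and 100% = reference agonist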
MC4R ag barr: MC4R agonists recruiting beta-arrestin, primary screen, cell-based, luminescence, agonist arm of biased-ligand search; U2OS MC4R beta-arrestin complementation; percent of melanotan II response, DMSO zero; activation, % at 8.9 µM; hit rate 0.98% among 360,000;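 active means activation above a per-plate cutoff, the mean activation of sample wells on that plate plus 3 SD, cut at about 8% in these data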
FXN GAA850 act: FXN promoter activators, primary screen, cell-based, luciferase luminescence, HEK293 lucGAA850; HEK293 lucGAA850 FXN promoter luciferase reporter, 24 h; percent of 10 µM SAHA response; hit rate 0.56% among 360,000; activation, % at 6 µM;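 active means activation above the average of all compounds screened plus 3 SD, cutoff fixed separately per campaign, cut at about 7.5% in these data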;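 further: 0% = DMSO wells and 100% = 10 µM SAHA wells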
AHR act confirm: AHR activators, confirmation, cell-based, luminescence, luciferase reporter, human; shares compounds with AHR act; human cells, AHR-responsive luciferase reporter; activation, % at 9 µM; hit rate 87% among 2,300; AID 2845, 2010; in the data active means activation above about 49%;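 further: HepG2 hepatoma cells carrying a DRE-driven firefly luciferase reporter; 0% = vehicle wells and 100% = reference agonist wells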
PXR act counter: human PXR activators, counter-screen for AHR activator project, cell-based, luciferase luminescence | shares compounds with AHR act | activation, % at 11.6 µM | hit rate 88% among 2,300 | cell-based PXR reporter; in the data active means activation above about 11%;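 further: human hepatoma DPX-2 cells expressing full-length human PXR; 0% = DMSO and 100% = reference agonist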
An asterisk follows results filed as active; x = no result shown. Sampled rows, rich in hits. Any-hit rate of the full collection: about 4.7%.

SMILES	MC4R antag cAMP	HTR2A ag	AHR act	MC4R ag barr	FXN GAA850 act	AHR act confirm	PXR act counter
Cc1ccc(S(=O)(=O)N2CCCCC2)cc1NC(=O)Cn1ncc(Cl)c(Cl)c1=O	2	-6	1	0	-5	x	x
CN(C)S(=O)(=O)Oc1ccc(Cl)cc1C(=O)Nc1ccc(F)cc1F	4	-3	81*	-2	3	81*	191*
O=C(CN1CCCCC1)Nc1nnc(-c2ccccc2)s1	-11	-7	109*	-1	0	132*	27*
COc1ccc2nccc(/C=C/c3ccnc4ccc(OC)cc34)c2c1	0	1	105*	5	3	96*	34*
COc1ccc(S(=O)(=O)NNC(=O)c2cc3c4ccccc4n(C)c3s2)cc1	4	6	110*	7	0	98*	246*
COC(=O)CSc1ncnc2c1sc1nc(N3CCOCC3)c3c(c12)CCCC3	6	1	2	-2	2	x	x
Cc1cccc(C(=O)N[C@H](C(=O)Nc2ncc(C)s2)C(C)C)c1	10	4	104*	-1	1	19	364*
Cc1ccc(OCCNC(=O)Cc2ccc(S(=O)(=O)N3CCOCC3)s2)cc1	2	-9	3	-2	1	x	x
CN(C(=O)c1ccc(F)cc1)c1ccccc1C(=O)NCc1ccccc1	4	2	-3	2	0	x	x
CCn1cc(C2=NC(CCSC)CO2)c2ccccc21 (stereo not given)	-5	-1	11	-4	1	x	x
Cn1c(C=O)c(C#CC(C)(C)O)c2ccccc21	-5	3	21	2	-1	x	x
Cc1cc(C)n2nc(-c3ccc(Br)cc3)cc2n1	1	2	134*	0	6	96*	30*
COc1ccccc1C(=O)Nc1sc2c(c1C#N)CCC2	7	2	22	-1	2	x	x
Cc1ccnc(Nc2nc(-c3ccccc3)cs2)c1	-9	-2	163*	1	5	89*	48*
CC1C(=O)N2CCCc3cc(S(=O)(=O)N4CCC(C(N)=O)CC4)cc1c32 (stereo not given)	8	0	0	1	1	x	x
Cc1ccc(F)c(NC(=S)Nc2cccc3ccccc23)c1	-4	-1	94*	-1	0	9	106*
Cc1ccc(C(=O)N/N=C/c2ccc3c(c2)OCO3)o1	2	2	142*	-1	7	98*	21*
O=C(CCc1ccccc1)NCC1OCCc2ccccc21 (stereo not given)	11	-3	-2	0	-1	x	x
C[C@@H]1CN([C@@H](C)CO)C(=O)c2cc(-c3cccnc3)cnc2O[C@H]1CN(C)C(=O)c1cccc(F)c1	2	1	x	1	-1	x	x
C[C@H](CO)N1C[C@H](C)[C@H](CN(C)C(=O)CC2CC2)Oc2cc(Br)ccc2S1(=O)=O	-1	6	x	-2	-1	x	x
COc1cc(C(=O)OCC(=O)Nc2ccccc2)cc2c1OCCO2	-5	5	x	-1	0	x	x
CCOc1ccccc1-c1nc(-c2ccc(NC(=O)c3ccc(Br)o3)cc2)no1	x	x	123*	x	x	106*	19*
COc1ccccc1Cc1c(-c2ccco2)nc2ccc(Br)cn12	x	-3	x	x	x	x	x
CN1C(=O)c2cccc(NC(=O)Cc3ccccc3)c2C1=O	15	-1	156*	-1	2	51*	14*
COc1ccc(C(=O)N2CCC(C)(C(=O)NS(=O)(=O)C3CC3)C2)c(OC)c1 (stereo not given)	3	2	x	-2	-1	x	x
SMILES	MC4R antag cAMP	HTR2A ag	AHR act	MC4R ag barr	FXN GAA850 act	AHR act confirm	PXR act counter
O=C(NC(=S)Nc1ccc2cn[nH]c2c1)c1ccccc1	18	-6	84*	-1	2	81*	75*
c1ccc2oc(C3=NNC(=NC4CC4)SC3)cc2c1	-1	-13	137*	-1	2	1	16*
C=CCCC(=O)Nc1nc(C)c(-c2csc(Nc3cc(OC)ccc3OC)n2)s1	-3	-1	117*	1	-6	69*	62*
CCOC(=O)Cc1c(C)nc2c(-c3cccc(Br)c3)cnn2c1C	21	4	100*	0	1	116*	21*
Cc1nnc(SC(C)C(=O)Nc2ccc(N3CCOCC3)cc2)n1Cc1ccccc1 (stereo not given)	-2	3	x	0	2	x	x
Cc1ccc(Nc2nc(N)c([N+](=O)[O-])c(N3CCOCC3)n2)cc1C	19	-8	119*	0	4	83*	21*
CCn1c2ccccc2c2cc(NC(=O)N3CCCCC3)ccc21	-2	-9	x	-3	3	x	x
COc1ccc(-c2[nH]c(-c3ccccc3)nc2SCC(=O)Nc2nccs2)cc1	-10	-7	109*	-1	0	78*	42*
COc1cc(NC(=O)C/C(C)=N/NC(=O)Cc2ccccc2)c(OC)cc1Cl	0	-5	147*	3	2	5	16*
COc1ccc(N2CCN(CCNC(=O)Nc3ccc(C)cc3Cl)CC2)cc1	-2	0	6	-1	3	x	x
COc1ccc(CCNc2ncccc2C#N)cc1OC	7	6	18	0	2	x	x
OC(c1cccc(Cl)c1)c1ncc(-c2cccc(C(F)(F)F)c2)[nH]1 (stereo not given)	-21	-1	x	4	1	x	x
Oc1cccc(-c2nc3ccccc3s2)c1	1	-3	86*	3	0	58*	12*
CC(C)[C@H](NC(=O)c1ccccc1F)C(=O)OCCN1C(=O)c2ccccc2C1=O	-3	9	-1	1	-1	x	x
COc1cc(NC(=O)CN2C(=O)C(c3ccccc3)=NC23CCCCCC3)cc(OC)c1	1	-3	-1	2	1	x	x
CCC(=O)N1CCCC(C)(C(=O)Nc2ccc3scnc3c2)C1 (stereo not given)	2	3	x	-1	0	x	x
Nc1nc2ccccc2n1/N=C/c1ccc([N+](=O)[O-])s1	2	3	128*	0	0	79*	11*
